{"source": "paper PMC4238591", "about": "(Analytical Chemistry, 2014)", "molecules": {"B1": {"name": "PnA: Peanut (Arachis hypogaea) agglutinin, tetrameric lectin that binds specifically to terminal D-galactosyl groups; from Sigma-Aldrich (protein, UniProt P02872 24-273, looked up)", "Galactose-binding lectin": "AETVSFNFNSFSEGNPAINFQGDVTVLSNGNIQLTNLNKVNSVGRVLYAMPVRIWSSATGNVASFLTSFSFEMKDIKDYDPADGIIFFIAPEDTQIPAGSIGGGTLGVSDTKGAGHFVGVEFDTYSNSEYNDPPTDHVGIDVNSVDSVKTVPWNSVSGAVVKVTVIYDSSTKTLSVAVTNDNGDITTIAQVVDLKAKLPERVKFGFSASGSLGGRQIHLIRSWSFTSTLITTTRRSIDNNEKKIMNMASA"}}, "key": {"[1]": {"assay_type": "binding, Ovine"}, "[2]": {"assay": "SHG isotherm of nonspecific binding of CTB to pure DOPC bilayer", "details": "entire CTB concentration range examined (0.22 to 13 nM)"}, "[3]": {"details": "SPR, 120–240 nM CTB, cited from earlier work"}, "[4]": {"details": "fluorescence; 1 mol % GM1; Hill–Waud model; cited from earlier work"}, "[5]": {"assay": "SHCS of PnA binding to 5 mol % GM1-doped DOPC lipid bilayer", "parameters": "species or system Ovine", "details": "for equilibrium binding affinity Ka: eq 2"}, "[6]": {"assay": "SHCS of nonspecific binding of PnA to pure DOPC bilayer", "details": "0.43, 3 and 12 μM PnA, pure DOPC bilayer without GM1", "how_it_was_run": "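Data were recorded after steady-state equilibrium on each laser pulse (20 Hz, 50 ms step). For each protein concentration, 20 sets of 5000 points each (1.4 h) were taken. Each set's FFT was multiplied by its complex conjugate, the sets were averaged, and the result was inverse-transformed to give the autocorrelation. Time-zero points were normalized to matching specific-binding data (5 mol % GM1 in DOPC).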"}, "[7]": {"system": "N-acetylgalactose receptors on Chinese hamster ovarian (CHO) cells", "details": "lectin iodination, PnA 10–60 μM, at least 1 h incubation; cited from earlier work"}, "[8]": {"details": "cited from earlier work"}, "[9]": {"details": "[PnA] 0.43 μM, 5 mol % GM1, SHCS"}, "[10]": {"details": "[PnA] 3.0 μM, 5 mol % GM1, SHCS"}, "[11]": {"details": "[PnA] 12.2 μM, 5 mol % GM1, SHCS"}}, "note": "“And” between values parts separate entries of the source, which are not always exact repeats. Identical values can stand only once. Like-named read-outs stand apart in the source and are kept apart here.", "data": [{"molecule": "CTB", "values": [{"measurement": "koff", "setting": "[1]", "value": "3.6 ± 0.5 ×10^–5 s^–1 and 3.2 ± 0.4 ×10^–5 s^–1 and 2.5 ± 0.2 ×10^–5 s^–1"}, {"measurement": "nonspecific binding", "setting": "[2]", "value": "negligible nonspecific binding"}, {"measurement": "kon", "setting": "[3]; 5 mol % GM1-doped lipid bilayer", "value": "1.27 × 10^6 M^–1·s^–1"}, {"measurement": "Kd", "setting": "[3]; steady-state equilibrium", "value": 4.61, "unit": "pM"}, {"measurement": "Ka", "setting": "[4]", "value": "(3.2 ± 0.7) × 10^9 M ^–1"}, {"measurement": "Kd", "setting": "[4]", "value": 310, "unit": "pM"}, {"measurement": "n (Hill coefficient)", "setting": "[4]", "value": 1.9}]}, {"molecule": "B1", "values": [{"measurement": "adsorption rate", "setting": "[5]; 0.43 μM PnA, 5 mol % GM1, SHCS", "value": "(3.7 ± 0.3) × 10^6 M^–1·s^–1"}, {"measurement": "desorption rate", "setting": "[5]; 0.43 μM PnA, 5 mol % GM1, SHCS", "value": "(1.0 ± 0.2) × 10^–3 s^–1"}, {"measurement": "equilibrium binding affinity Ka", "setting": "[5]; 0.43 μM PnA, SHCS", "value": "(3.7 ± 0.8) × 10^9 M^–1"}, {"measurement": "adsorption rate", "setting": "[5]; 3 μM PnA, 5 mol % GM1, SHCS", "value": "(3.9 ± 0.3) × 10^5 M^–1·s^–1"}, {"measurement": "desorption rate", "setting": "[5]; 3 μM PnA, 5 mol % GM1, SHCS", "value": "(2.2 ± 0.2) × 10^–3 s^–1"}, {"measurement": "equilibrium binding affinity Ka", "setting": "[5]; 3 μM PnA, SHCS", "value": "(1.7 ± 0.2) × 10^8 M^–1"}, {"measurement": "adsorption rate", "setting": "[5]; 12 μM PnA, 5 mol % GM1, SHCS", "value": "(1.1 ± 0.1) × 10^5 M^–1·s^–1"}, {"measurement": "desorption rate", "setting": "[5]; 12 μM PnA, 5 mol % GM1, SHCS", "value": "(2.7 ± 0.2) × 10^–3 s^–1"}, {"measurement": "equilibrium binding affinity Ka", "setting": "[5]; 12 μM PnA, SHCS", "value": "(4.1 ± 0.5) × 10^7 M^–1"}, {"measurement": "Ka", "setting": "[5]; 60 μM PnA, 5 mol % GM1, SHCS", "value": "(8.4 ± 1.4) × 10^6 M^–1"}, {"measurement": "adsorption rate", "setting": "[5]; 60 μM PnA, 5 mol % GM1, SHCS", "value": "(3.1 ± 0.3) × 10^4 M^–1·s^–1"}, {"measurement": "desorption rate", "setting": "[5]; 60 μM PnA, 5 mol % GM1, SHCS", "value": "(3.7 ± 0.5) × 10^–3 s^–1"}, {"measurement": "koff", "setting": "[5]; [9]", "value": "1.0 ± 0.2 ×10^–3 s^–1"}, {"measurement": "kon", "setting": "[5]; [9]", "value": "37 ± 3 ×10^5 M^–1·s^–1"}, {"measurement": "Ka", "setting": "[5]; [PnA] 0.43 μM, calculated by eq 2", "value": "37 ± 8 ×10^8 M^–1"}, {"measurement": "koff", "setting": "[5]; [10]", "value": "2.2 ± 0.2 ×10^–3 s^–1"}, {"measurement": "kon", "setting": "[5]; [10]", "value": "3.9 ± 0.3 ×10^5 M^–1·s^–1"}, {"measurement": "Ka", "setting": "[5]; [PnA] 3.0 μM, calculated by eq 2", "value": "1.7 ± 0.2 ×10^8 M^–1"}, {"measurement": "koff", "setting": "[5]; [11]", "value": "2.7 ± 0.2 ×10^–3 s^–1"}, {"measurement": "kon", "setting": "[5]; [11]", "value": "1.1 ± 0.1 ×10^5 M^–1·s^–1"}, {"measurement": "Ka", "setting": "[5]; [PnA] 12.2 μM, calculated by eq 2", "value": "0.41 ± 0.05 ×10^8 M^–1"}, {"measurement": "nonspecific binding", "setting": "[6]", "value": "negligible nonspecific binding"}, {"measurement": "Ka", "setting": "[7]", "value": "(4.5 ± 1) × 10^6 M^–1"}, {"measurement": "pI", "setting": "[8]", "value": "~6"}]}]}
